Screens (PubChem BioAssay)
A selection: hits, their analogues and other compounds. The true share with any hit is near 1.4%.
N-glyco inh: increase of ERlucT glycosylation luciferase signal, primary screen, N-linked glycosylation inhibitor project, D54 ERlucT cells, luminescence, set 2; D54 ERlucT glycosylation luciferase reporter, 24 h; percent of 100 nM tunicamycin response; reporter increase, % at 12.5 µM; 360,000 tested, 0.23% active;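 active = mean luciferase reporter signal, scaled so untreated is 0 and the glycosylation-blocking control 100, at or above a set limit in every replicate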;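 note: luciferase carries N-glycosylation sites so blocking glycosylation raises the light; 0% = median of neutral control wells and 100% = median of 100 nM tunicamycin wells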
CAL PDZ FP-1: untagged CAL PDZ binding inhibitors, primary screen, biochemical, fluorescence polarization, HTS; Golgi-associated PDZ and coiled-coil motif-containing protein (Homo sapiens), Q9HD26; inhibition, % at 24.9 µM; purified CAL PDZ, TMR-peptide fluorescence polarization, 1 h; 300,000 tested, 0.92% active;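 active = mean inhibition of at least 30% with at least half of replicates also reaching 30%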;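 note: 0% = DMSO neutral control and 100% = excess unlabeled competitor peptide PRC23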
CAL PDZ FP-2: CAL PDZ peptide-binding inhibitors, primary screen, biochemical, fluorescence polarization, Cer-tagged CAL PDZ, HTS. inhibition, % at 20 µM. purified CAL PDZ, TMR-peptide fluorescence polarization, 1 h. Golgi-associated PDZ and coiled-coil motif-containing protein (Homo sapiens), Q9HD26. AID 504414, 2011. 330,000 tested, 0.02% active;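 active = highest replicate inhibition of at least 40%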;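 note: plate controls were DMSO neutral control wells for no effect and unlabeled competitor peptide control wells for full effect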
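System: purified tagged CAL PDZ domain construct (CerCALP). Schedule: 1 h incubation at room temperature before polarization reading. Medium: 25 mM sodium phosphate pH 7.4, 150 mM NaCl, TCEP, IgG, Thesit. Read-out: percent inhibition from loss of millipolarization. Measured by: FP readout, S and P plane fluorescence. Probe or stimulus: fluorescent TMR peptide probe.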
CDK5 inh: inhibitors of human CDK5/p35 kinase, primary screen, biochemical, single concentration. Cyclin-dependent kinase 5 (Homo sapiens) + Cyclin-dependent kinase 5 activator 1 (Homo …. Recombinant CDK5/p35, ADP-Glo luminescence, 60 min. inhibition, % at 10 µM. 330,000 tested, 0.01% active;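 active = highest replicate inhibition of at least 50% and at least 75% of replicates reaching 50%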;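 note: plate controls were DMSO neutral control for no effect and GW8510 at 10 µM for full effect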
Target sequence (Q00535 whole entry, looked up): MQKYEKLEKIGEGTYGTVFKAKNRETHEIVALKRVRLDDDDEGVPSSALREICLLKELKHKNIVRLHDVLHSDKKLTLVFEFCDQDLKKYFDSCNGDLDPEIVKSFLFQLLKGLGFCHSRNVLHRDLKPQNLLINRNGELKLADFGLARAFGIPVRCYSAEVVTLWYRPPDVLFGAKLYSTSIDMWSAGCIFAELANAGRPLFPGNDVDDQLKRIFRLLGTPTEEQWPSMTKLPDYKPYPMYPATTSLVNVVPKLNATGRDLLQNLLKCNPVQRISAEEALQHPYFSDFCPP
Target sequence (Q15078 whole entry, looked up): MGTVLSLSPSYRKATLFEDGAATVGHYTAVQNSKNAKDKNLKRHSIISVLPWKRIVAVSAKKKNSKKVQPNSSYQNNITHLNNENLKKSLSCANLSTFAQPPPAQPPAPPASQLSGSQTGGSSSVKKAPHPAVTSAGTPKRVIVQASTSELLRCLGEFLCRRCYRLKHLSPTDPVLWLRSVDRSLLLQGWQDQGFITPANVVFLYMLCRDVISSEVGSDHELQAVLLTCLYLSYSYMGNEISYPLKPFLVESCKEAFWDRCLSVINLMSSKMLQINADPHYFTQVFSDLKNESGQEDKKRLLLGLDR
Vif imaging: HIV Vif self-association inhibitors, primary screen, imaging, HEK293T, single point. HEK293T cells, Vif self-association by quenched fluorescence, 24 h. inhibition, % at 7.49 µM. 340,000 tested, 0.35% active. AID 602346, 2012; in the data active = inhibition above about 50%, passing the limit was not always enough
PvdQ inh: P. aeruginosa PvdQ acylase inhibitors, primary screen, biochemical, fluorescence, plate reader and imaging, single point | PvdQ acylase [Pseudomonas aeruginosa LESB58] | purified PvdQ acylase | inhibition, % at 10 µM | 340,000 tested, 0.063% active | AID 488965, 2010; in the data active = inhibition above about 30%, passing the limit was not always enough;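 note: 0% = vehicle neutral wells and 100% = reference inhibitor wells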
* marks the source's active call; other numbers are inactive results; x = no result given; + = active, no number.

SMILES	N-glyco inh	CAL PDZ FP-1	CAL PDZ FP-2	CDK5 inh	Vif imaging	PvdQ inh
COc1cc(CNCc2ccccc2)c(Br)cc1OC1CCCC1	-4.7	-3.3	-0.3	-1.1	74.9*	18.7
Cc1c(C(=O)NC(=S)N(Cc2ccccc2)c2ccccn2)cccc1[N+](=O)[O-]	1.5	-1.3	-1.1	-2.4	0.0	-12.3
CCOC(=O)/C(C#N)=C/c1ccc(OC)c(OC)c1	0.1	0.1	-2.1	-2.5	5.3	-11.0
Cc1cccc(NC(=O)CSCC(=O)Nc2cc(C(F)(F)F)ccc2N2CCOCC2)c1	1.2	x	x	x	-6.6	x
C=CCOC(=O)c1ccc(-n2cnc(C)n2)nc1	2.2	-2.7	-2.7	-0.5	-2.1	70.7*
O=C(c1ccc(CS(=O)c2ccccc2Cl)o1)N1CCN(c2ccccn2)CC1 (stereo unspecified)	24.9	0.1	-2.0	-2.0	1.5	-12.2
CCNCc1ccccc1OCc1ccccc1	0.5	-2.2	-1.2	0.1	2.7	-14.3
CCn1cnc2sc(C(=O)Oc3cccc(C)c3)c(C)c2c1=O	0.1	41.8*	-0.2	-0.7	-3.8	-16.9
O=C(CNC(=O)c1ccc(Br)o1)Nc1ccc(F)c(S(=O)(=O)N2CCOCC2)c1	0.1	-4.7	-0.7	-1.1	-12.1	-5.1
Cc1cc([N+](=O)[O-])nn1CC(=O)Nc1cc(F)ccc1F	-0.5	69.5*	-2.0	3.7	24.7	-15.2
CC(C)(C)c1ccc(C(=O)NNC(=O)c2cccc(Br)c2)cc1	202.8*	-1.9	-1.9	-0.1	3.4	-11.7
CCCN1C(=O)N(C)C(N(O)C(=O)NC)C1(C)C (stereo unspecified)	1.7	38.6*	0.1	-2.8	2.4	-12.9
C#CCOCCOCCOCCNc1nc(N2CCN(C(=O)CCCCCCCCCCNC(=O)[C@H](CCCCN)n3cc(CCO)nn3)CC2)nc(N2CCN(C(=O)CCCCCCCCCCNC(=O)[C@H](CCCN=C(N)N)n3cc(C[C@@H](C)CC)nn3)CC2)n1	-10.8	-0.6	-2.5	8.6	72.3*	-18.1
NC(=O)CC(NC(=O)c1ccccc1)c1ccc(N2CCCCCCC2)c([N+](=O)[O-])c1 (stereo unspecified)	1.0	0.1	-1.0	-0.3	-4.0	-6.4
COC(=O)c1ccccc1NC(=O)c1ccc2c(c1)OCCCO2	1.4	-19.6	-2.4	0.4	-3.7	-11.9
CC1(OC(=O)CCc2ccccc2)C(=O)C=C2C=C(c3ccc(C#N)cc3)N(CCc3c[nH]c4ccccc34)C=C2C1=O (stereo unspecified)	3.1	-0.7	1.0	0.8	2.2	-1.6
CCC1=Nc2cc(C(=O)NCCN3CCOCC3)ccc2Sc2ccc(C)cc21	0.2	-3.0	-2.4	1.0	-23.5	-15.8
Cn1c(CN2CCCCC2)nc2cc(NC(=O)c3ccccc3Cl)ccc21	-6.0	x	0.4	-0.7	3.0	-7.2
O=C1CCC[C@@H]2[C@H]3CCC[N+]4([O-])CCC[C@@H](CN12)[C@@H]34 (stereo partly specified)	2.0	29.0	-3.1	1.8	-0.5	-8.0
COc1ccccc1Oc1nc2c(c(=O)n(Cc3ccccc3F)c(=O)n2C)n1C	0.0	75.1*	-2.3	1.5	-2.8	-5.7
Cc1sc2ncnc(N3CCC(C(=O)NNC(=O)c4ccccc4Cl)CC3)c2c1C	-6.7	37.0*	-2.3	1.5	-12.8	-8.4
CC(NC(=O)C(CC(=O)OC(C)(C)C)NC(=O)OC(C)(C)C)C(N)=O (stereo unspecified)	1.5	-3.8	-0.2	-0.3	55.0*	-4.0
COc1ccc(CCNC(=O)CCN2C(=O)COc3ccccc32)cc1OC	1.5	-2.7	-0.4	1.1	125.6*	0.6
Cn1c(CNC(=O)CCNC(=O)c2cccc(Cl)c2)cc(=O)n(C)c1=O	-1.5	43.0*	-1.1	-1.0	-3.3	-12.7
